Rows were chosen to be rich in hits. Some 3.5% of all compounds tested hit in one or more screens of this group.
PGC1a acetyl inh – lowers PGC1a acetylation signal in U2OS cells; hit rate 0.17% among 350,000; inhibition, % at 15.6 µM; AlphaScreen anti-acetyl-lysine; with virally co-expressed GCN5 acetyltransferase;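 active = every replicate shows inhibition of at least 40%; inconclusive = mean inhibition at least 40% but some replicate below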;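 note: 0% = neutral control wells and 100% = positive control wells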
Ecoli rRNA inh – inhibitors of bacterial rRNA selective over humanized ribosomes; E. coli WT GFP vs humanized-ribosome RFP mutants, fluorescence, 24 h; active compounds read low; DMSO median 0, no signal -100; GFP signal change (wild-type ribosome), % (test concentration not listed); hit rate 1.6% among 350,000;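 active = significant combined selectivity score with lowered wild-type GFP, culture density cut under 30%, mutant RFP and density less affected; inactive = any of these conditions unmet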
Env fusion inh – HIV envelope-mediated fusion inhibition; hit rate 1.1% among 360,000; HeLa-JRFL Env/CEM21 cell fusion, luciferase; AID 651610; inhibition, % at 12.3 µM;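 active = mean replicate inhibition score of at least 50 and every replicate individually at or above 50; inconclusive = only one of the two criteria met; inactive = mean below 50 and not all replicates reaching 50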;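 note: 0% = plate neutral controls and 100% = maraviroc near 300 nM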
PglD inh – PglD (C. jejuni) enzyme inhibition. inhibition, % at 12.5 µM. purified PglD enzyme, DTNB colorimetric CoA detection. AID 602405. hit rate 0.098% among 360,000; in the data active = inhibition above about 16%, passing the limit was not always enough; inconclusive = no clear call, values can overlap the other calls
DENV2 CPE – DENV2-induced cell death inhibition; DENV2-infected cells, cytopathic effect rescue, plate reader; CPE inhibition, % at 9.99 µM; hit rate 1.7% among 350,000; in the data active = CPE inhibition above about 20%, passing the limit was not always enough; inconclusive = no clear call, values can overlap the other calls; tested in BHK-21 cells;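 note: 0% = median of neutral control wells and 100% = median of positive control wells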
FN deposit inh – fibronectin deposition inhibition. inhibition, % at 12.6 µM. hit rate 0.086% among 350,000. AH1F fibroblasts, Alexa488-fibronectin deposition fluorescence, overnight;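 active = mean inhibition across replicates of 30% or more, regardless of how many single replicates reach that level; inconclusive = mean under 30% yet at least half of replicates reach 30%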;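 note: positive control wells lacked labelled fibronectin entirely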
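test system = AH1F fibroblasts assembling fluorescent fibronectin matrix | quantity = 10000 AH1F cells per well | buffer or medium = DMEM plus 2% serum, read in PBS | doses = single dose, pinned | incubation = 1 h cell attachment, overnight exposure to compound and label | detection = fluorescence at 485 nm excitation, 525 nm emission | read-out basis = inhibition from reduced deposited-fibronectin fluorescence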
Active calls of the source: *; ? = inconclusive; . = no result shown; [ ] = remark or other dose.

SMILES | PGC1a acetyl inh | Ecoli rRNA inh | Env fusion inh | PglD inh | DENV2 CPE | FN deposit inh
O=C(C[C@H]1C[C@H]2c3cc(NC(=O)C4CCC4)ccc3O[C@H]2[C@@H](CO)O1)NCc1ccc2c(c1)OCO2 | 6 | 2 | 78*[16.7 µM] | 1 | 5 | 0
CCOC(=O)CN1CCCc2nc(C)c(C)cc21 | . | 15 | 84* | . | -10 | -13
C[C@@H]1CCCCO[C@@H](CN(C)S(=O)(=O)c2ccc(F)cc2)[C@H](C)CN([C@H](C)CO)C(=O)c2cc(NC(=O)Nc3ccc4c(c3)OCO4)ccc2O1 | 7 | 2 | 3[16.7 µM] | -2 | 24* | 1
C[C@@H]1CN([C@@H](C)CO)C(=O)Cc2cc(NC(=O)Nc3ccc(C(F)(F)F)cc3)ccc2O[C@H]1CN(C)S(=O)(=O)c1ccc(F)cc1 | 8 | -1 | 43[16.7 µM] | . | . | .
C[C@@H]1CN([C@H](C)CO)S(=O)(=O)c2ccc(-c3cncnc3)cc2O[C@@H]1CN(C)C(=O)CC1CC1 | 18 | 1 | 0[16.7 µM] | -1 | -8 | -15
CCCC12C(=O)C(C)(C(c3ccccc3)=C1c1ccccc1)C1C(=O)N(c3ccc(C)cc3)C(=O)C12 (stereo not drawn) | . | 0 | 83* | . | 4 | -3
CCOc1ccc(C(=O)Nc2cccc(C(=O)O)c2C)cc1Cl | . | -2 | 60* | . | . | -7
C[C@H]1CN([C@@H](C)CO)C(=O)c2cccc(NC(=O)Nc3ccc4c(c3)OCO4)c2O[C@H]1CN(C)S(=O)(=O)c1ccc(Cl)cc1 | 1 | -2 | . | 2 | 1 | .
Cn1c(C(=O)N2CCOCC2)cc2c(=O)n3ccccc3nc21 | . | 9 | -1 | -1 | 14 | -3
Cc1ccccc1CN1CCNC(=O)C1CC(=O)O (stereo not drawn) | 2 | 1 | -15 | 0 | 33* | -1
CN(Cc1ccccc1)S(=O)(=O)c1ccc(S(=O)(=O)N(Cc2ccc(F)cc2)C2CCCC2)cc1 | ? | . | 58* | -3 | . | -1
Cc1ccccc1CN1[C@@H](Cc2ccccc2)COCCS1(=O)=O | -9 | . | 20 | -4 | . | -14
CNC[C@H]1Oc2ccc(NS(=O)(=O)c3ccccc3)cc2CC(=O)N([C@@H](C)CO)C[C@H]1C | 3 | 5 | 1[16.7 µM] | 5 | 0 | .
COc1ccccc1S(=O)(=O)n1cc(Cc2ccccc2)c(N)n1 | -22 | . | 79* | -3 | . | .
CO[C@@H]1CC[C@@H]2CCOc3c(C#N)cccc3C(=O)N(C)C[C@@H](C)C(=O)N(C)C[C@H]1O2 | -10 | 1 | 30[16.7 µM] | -1 | -7 | -3
CCC(=O)N1[C@@H]2c3ccc(-c4ccc(F)cc4)c(=O)n3C[C@@H]2[C@@H](CO)[C@@H]1C(=O)NC1CCC1 | . | -1 | . | -3 | 0 | .
CCCNC(=O)C[C@@H]1CC[C@H]2[C@@H](COc3ccc(NC(=O)c4cccc(OC)c4)cc3C(=O)N2C)O1 | -1 | 0 | 15[16.7 µM] | 0 | 46* | -6
O=C(O)c1ccc(Oc2ccc([N+](=O)[O-])cc2)c([N+](=O)[O-])c1 | 14 | -9.6* | 12 | -9 | 1 | 4
CNC[C@H]1Oc2c(NS(=O)(=O)c3cccs3)cccc2C(=O)N([C@H](C)CO)C[C@H]1C | 1 | 2 | . | 2 | ? | -1
Cc1cc(-c2nnc(SCC(=O)Nc3nc(-c4ccc(Cl)cc4)cs3)o2)no1 | 2 | -33* | -6 | -1 | 1 | -13
N#C/C(=N\Nc1ccc(S(=O)(=O)N2CCCCCC2)cc1)C(N)=S | . | -58 | 16 | . | -1 | -3
Cc1cc(C(=O)Nc2cccc3c2O[C@H](CN(C)Cc2ccc(C(=O)O)cc2)[C@@H](C)CN([C@H](C)CO)C3=O)n(C)n1 | -4 | 1 | . | 3 | 17 | .
CCC(=O)N1CCC2(CC1)CN(C(=O)CN1CCOCC1)[C@@H](CO)c1[nH]c3cc(OC)ccc3c12 | . | 5 | . | . | -2 | .
COC(=O)/C=C/c1cccc([C@H]2[C@@H]3C=CC[C@@H](C)[C@@H]3C(=O)N2Cc2ccccc2)c1 | -1 | -19* | -8 | -2 | ? | .
CC(C)=C(c1ccc(Cl)cc1)c1c(N)ncnc1N | 3 | -21* | . | . | 10 | -7
SMILES | PGC1a acetyl inh | Ecoli rRNA inh | Env fusion inh | PglD inh | DENV2 CPE | FN deposit inh
COc1ccc(-c2nnc(-c3cc4ccccc4oc3=O)o2)cc1 | 3 | . | -57 | 2 | . | -3
COc1ccc(Cl)cc1NC(=S)NNC(=O)c1cccs1 | . | -32* | 2 | . | 8 | 0
O=[N+]([O-])c1ccccc1S(=O)c1ccccc1[N+](=O)[O-] | . | 7 | 18 | . | 32* | 2
COc1ccc(-c2c(C(=O)c3ccccc3)[nH]c(N)c2C(=O)NCCc2c[nH]c3ccccc23)cc1 | . | . | -99 | . | 31* | -8
C[C@@H]1CN([C@H](C)CO)C(=O)Cc2cc(NC(=O)Nc3cccc4ccccc34)ccc2O[C@H]1CN(C)Cc1ccc(C(F)(F)F)cc1 | -1 | 2 | 24[16.7 µM] | -1 | -8 | .
CC(C)NC(=O)N(C)C[C@H]1OCCCC[C@H](C)Oc2ccc(NS(=O)(=O)c3ccc(F)cc3)cc2C(=O)N([C@@H](C)CO)C[C@@H]1C | 3 | -6 | -94[16.7 µM] | -1 | 4 | 3
COc1ccc(NC(=O)CN(C)S(=O)(=O)c2cccs2)cc1 | 0 | . | . | 0 | . | .
C[C@@H]1CN([C@H](C)CO)C(=O)c2cc(NC(=O)Nc3ccc(F)cc3)ccc2O[C@@H](C)CCCCO[C@H]1CN(C)Cc1ccncc1 | 0 | 1 | 11[16.7 µM] | -1 | -3 | 6
COc1ccc(Nc2nnc(-c3ccc(C(N)=O)cc3)c3ccccc23)cc1 | -89 | -38* | 2 | 6 | -3 | 0
CCC(C)[C@H]1COCCS(=O)(=O)N1Cc1ccc(Br)cc1 (stereo partly drawn) | -10 | -56 | -56 | -9 | 100* | 10
O=C(NCC1CCCO1)c1ccccc1OCc1ccc(F)cc1 (stereo not drawn) | 2 | 3 | 1 | -1 | 9 | -4
C[C@@H]1CCCCO[C@@H](CN(C)CC2CCCCC2)[C@H](C)CN([C@H](C)CO)C(=O)c2cc(NC(=O)Nc3ccccc3)ccc2O1 | -18 | 5 | 41[16.7 µM] | 1 | 7 | 1
C[C@@H]1CN([C@@H](C)CO)C(=O)c2cc(NC(=O)C3CCCCC3)ccc2O[C@H]1CN(C)S(=O)(=O)c1ccc(F)cc1 | 5 | -3 | . | -2 | -1 | 4
COC(=O)c1sc(N2C(=O)C(=O)/C(=C(/O)c3ccccc3)C2c2ccco2)nc1C (stereo not drawn) | . | -34* | 15 | . | -6 | -15
COCC#Cc1ccc2c(c1)O[C@@H](CN(C)S(C)(=O)=O)[C@@H](C)CN([C@H](C)CO)S2(=O)=O | -26 | -2 | 6[16.7 µM] | 5 | -7 | 3
COc1ccc(CN(C)C[C@@H]2Oc3c(NC(=O)Nc4ccc(C(F)(F)F)cc4)cccc3C(=O)N([C@H](C)CO)C[C@H]2C)cc1 | 1 | 0 | . | 5 | 4 | .
